In ChEMBL document CHEMBL4477216, “Discovery and Optimization of Small Molecule Splicing Modifiers of Survival Motor Neuron 2 as a Treatment for Spinal Muscular Atrophy” (J Med Chem, 2016):

Legend:
[1] = Apparent permeability in human Caco2 cells; type: ADME, cell-based; conditions: Caco-2
Procedure, shortened: (§1)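 Bidirectional permeability was measured across a Caco-2 cell monolayer. Papp was reported, and efflux was expressed as the B-A/A-B ratio.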

[2] = Efflux ratio of apparent permeability from basolateral to apical over apical to basolateral side in human Caco2 cells; type: ADME, cell-based; conditions: Caco-2; procedure, shortened: as §1
[3] = Protein binding in human plasma; type: ADME, cell-free; conditions: read-out: PPB (converted)
[4] = AUC (0 to 6 hrs) in Sprague-Dawley rat at 10 mg/kg, po; type: ADME, organism-based; set-up: dose 10 mg/kg, time < 6 hr, route oral; conditions: in vivo
Procedure, shortened: (§2)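 Male Sprague-Dawley rats got a single oral 10 mg/kg dose as a suspension in 0.5% hydroxypropyl methylcellulose with 0.1% Tween-80. Plasma was sampled at several time points up to 6 h post dose to give AUC0-6h. Total brain concentration was taken at 6 h to give the brain/plasma ratio.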

[5] = Ratio of drug level in brain to plasma of Sprague-Dawley rat at 10 mg/kg, po measured at 6 hrs; type: ADME, organism-based; conditions: brain and plasma, read-out: BPR; procedure, shortened: as §2
[6] = AUC (0 to 24 hrs) in FVB.Cg-Tg(SMN2 delta 7 exon)4299Ahmb Tg(SMN2)89Ahmb Smn1tm1Msd/J mouse at 10 mg/kg, ip; type: ADME, organism-based; set-up: dose 10 mg/kg, time < 24 hr, route intraperitoneal; conditions: in vivo
Procedure, shortened: (§3)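 Single 10 mg/kg IP dose given on postnatal day 9 to neonatal mice. Vehicle was 100% DMSO solution (2.5 mL/kg). Plasma and brain drug levels were measured, giving plasma AUC0-24h and the brain/plasma ratio.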

[7] = Ratio of drug level in brain to plasma of FVB.Cg-Tg(SMN2 delta 7 exon)4299Ahmb Tg(SMN2)89Ahmb Smn1tm1Msd/J mouse at 10 mg/kg, ip; type: ADME, organism-based; conditions: brain and plasma, read-out: BPR; procedure, shortened: as §3
Mus musculus [8] = assay: In vivo inhibition of mRNA splicing of human SMN2 exon 7 in FVB.Cg-Tg(SMN2 delta 7 exon)4299Ahmb Tg(SMN2)89Ahmb Smn1tm1Msd/J mouse assessed as increase in SMN protein level in brain administered as ip qd on postnatal day 3 to day 9 by HTRF assay; type: functional, organism-based
Procedure, shortened: (§4)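 Homozygous Δ7 SMA mice were dosed IP once daily from PND3 to PND9 with compound or vehicle (100% DMSO solution, 2.5 mL/kg). Brain, spinal cord and quadriceps were homogenized in RIPA buffer with protease inhibitors. SMN was read by HTRF (anti-SMN d2 and Kryptate antibodies, overnight rt, 665/620 nm) and normalized to BCA total protein. Values are % change versus vehicle ±SD; 5-11 mice per group.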

Mus musculus [9] = assay: In vivo inhibition of mRNA splicing of human SMN2 exon 7 in FVB.Cg-Tg(SMN2 delta 7 exon)4299Ahmb Tg(SMN2)89Ahmb Smn1tm1Msd/J mouse assessed as increase in SMN protein level in spinal cord administered as ip qd on postnatal day 3 to day 9 by HTRF assay; type: functional, organism-based; procedure, shortened: as §4
Mus musculus [10] = assay: In vivo inhibition of mRNA splicing of human SMN2 exon 7 in FVB.Cg-Tg(SMN2 delta 7 exon)4299Ahmb Tg(SMN2)89Ahmb Smn1tm1Msd/J mouse assessed as increase in SMN protein level in quadriceps administered as ip qd on postnatal day 3 to day 9 by HTRF assay; type: functional, organism-based; procedure, shortened: as §4
Mus musculus [11] = assay: In vivo inhibition of mRNA splicing of human SMN2 exon 7 in po dosed FVB.Cg-Tg(SMN2 delta 7 exon)4299Ahmb Tg(SMN2)89Ahmb Smn1tm1Msd/J mouse assessed as increase in survival time administered as bid on postnatal day 24; type: functional, organism-based
Procedure, shortened: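 Δ7 SMA mice were dosed IP once daily from PND3 to PND23 with compound or vehicle in DMSO (2.5 mL/kg). From PND24 dosing was oral, twice daily, in 0.5% HPMC/0.1% Tween-80 at a higher daily dose. Survivors were counted daily to give median survival time and the fraction alive at study end.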

Mus musculus [12] = assay: In vivo inhibition of mRNA splicing of human SMN2 exon 7 in FVB.Cg-Tg(SMN2 delta 7 exon)4299Ahmb Tg(SMN2)89Ahmb Smn1tm1Msd/J mouse assessed as increase in SMN protein level in brain at 0.1 mg/kg, ip qd administered on postnatal day 3 to day 9 by HTRF assay relative to control; type: functional; set-up: scale not given: the % may be the effect or the level left; procedure, shortened: as §4
Mus musculus [13] = assay: In vivo inhibition of mRNA splicing of human SMN2 exon 7 in FVB.Cg-Tg(SMN2 delta 7 exon)4299Ahmb Tg(SMN2)89Ahmb Smn1tm1Msd/J mouse assessed as increase in SMN protein level in brain at 0.3 mg/kg, ip qd administered on postnatal day 3 to day 9 by HTRF assay relative to control; type: functional; set-up: scale not given: the % may be the effect or the level left; procedure, shortened: as §4
Mus musculus [14] = assay: In vivo inhibition of mRNA splicing of human SMN2 exon 7 in FVB.Cg-Tg(SMN2 delta 7 exon)4299Ahmb Tg(SMN2)89Ahmb Smn1tm1Msd/J mouse assessed as increase in SMN protein level in brain at 3 mg/kg, ip qd administered on postnatal day 3 to day 9 by HTRF assay relative to control; type: functional; set-up: scale not given: the % may be the effect or the level left; procedure, shortened: as §4
Mus musculus [15] = assay: In vivo inhibition of mRNA splicing of human SMN2 exon 7 in FVB.Cg-Tg(SMN2 delta 7 exon)4299Ahmb Tg(SMN2)89Ahmb Smn1tm1Msd/J mouse assessed as increase in SMN protein level in spinal cord at 0.1 mg/kg, ip qd administered on postnatal day 3 to day 9 by HTRF assay relative to control; type: functional; set-up: scale not given: the % may be the effect or the level left; procedure, shortened: as §4
Mus musculus [16] = assay: In vivo inhibition of mRNA splicing of human SMN2 exon 7 in FVB.Cg-Tg(SMN2 delta 7 exon)4299Ahmb Tg(SMN2)89Ahmb Smn1tm1Msd/J mouse assessed as increase in SMN protein level in spinal cord at 0.3 mg/kg, ip qd administered on postnatal day 3 to day 9 by HTRF assay relative to control; type: functional; set-up: scale not given: the % may be the effect or the level left; procedure, shortened: as §4
Mus musculus [17] = assay: In vivo inhibition of mRNA splicing of human SMN2 exon 7 in FVB.Cg-Tg(SMN2 delta 7 exon)4299Ahmb Tg(SMN2)89Ahmb Smn1tm1Msd/J mouse assessed as increase in SMN protein level in quadriceps at 0.1 mg/kg, ip qd administered on postnatal day 3 to day 9 by HTRF assay relative to control; type: functional; set-up: scale not given: the % may be the effect or the level left; procedure, shortened: as §4
Mus musculus [18] = assay: In vivo inhibition of mRNA splicing of human SMN2 exon 7 in FVB.Cg-Tg(SMN2 delta 7 exon)4299Ahmb Tg(SMN2)89Ahmb Smn1tm1Msd/J mouse assessed as increase in SMN protein level in quadriceps at 0.3 mg/kg, ip qd administered on postnatal day 3 to day 9 by HTRF assay relative to control; type: functional; set-up: scale not given: the % may be the effect or the level left; procedure, shortened: as §4
Mus musculus [19] = assay: In vivo inhibition of mRNA splicing of human SMN2 exon 7 in ip dosed FVB.Cg-Tg(SMN2 delta 7 exon)4299Ahmb Tg(SMN2)89Ahmb Smn1tm1Msd/J mouse assessed as increase in survival time administered as qd on postnatal day 3 to 23
Mus musculus [20] = assay: In vivo inhibition of mRNA splicing of human SMN2 exon 7 in FVB.Cg-Tg(SMN2 delta 7 exon)4299Ahmb Tg(SMN2)89Ahmb Smn1tm1Msd/J mouse assessed as median survival time at 0.6 mg/kg/day, po bid administered on postnatal day 24 (reference value: 14 days); type: functional

SMILES	Papp [1]	efflux ratio [2]	fraction unbound [3]	AUC(0-t) at 6 h [4]	Kp at 6 h [5]	AUC(0-t) at 24 h [6]	Kp [7]	Activity (Mus musculus [8])	Activity (Mus musculus [9])	Activity (Mus musculus [10])	Activity (Mus musculus [11])	Activity (Mus musculus [12])	Activity (Mus musculus [13])	Activity (Mus musculus [14])	Activity (Mus musculus [15])	Activity (Mus musculus [16])	Activity (Mus musculus [17])	Activity (Mus musculus [18])	Activity (Mus musculus [19])	MST (Mus musculus [20])
Cc1cn2nc(-c3cc(=O)n4cc(N5CCN(C)CC5)ccc4n3)cc2c(C)n1	7.5 ×10⁻⁶ cm/s	1.7	0.2	2100 ng·h/mL	1.6	6900 ng·h/mL	2.9	Dose-dependent effect	Dose-dependent effect	Dose-dependent effect	Dose-dependent effect	43%	61%	230%	26%	67%	6%	33%	Dose-dependent effect	–
Cc1cn2cc(-c3cc4ccc(N5CCN(C)CC5)cc4c(=O)o3)nc2c(C)n1	1.2 ×10⁻⁶ cm/s	1.3	0.07	790 ng·h/mL	11	5000 ng·h/mL	17	Dose-dependent effect	Dose-dependent effect	Dose-dependent effect	Dose-dependent effect	66%	114%	395%	35%	98%	14%	83%	Dose-dependent effect	>100 days
CCN1CCN(c2ccc3cc(-c4cn5cc(C)nc(C)c5n4)c(=O)oc3c2)C[C@@H]1C	1.2 ×10⁻⁶ cm/s	1.9	0.04	1100 ng·h/mL	19	3600 ng·h/mL	18	Dose-dependent effect	Dose-dependent effect	Dose-dependent effect	Dose-dependent effect	115%	194%	–	92%	164%	154%	147%	Dose-dependent effect	34 days
